Assay results reported in ChEMBL document CHEMBL3779815, “Synthesis of newer 1,2,3-triazole linked chalcone and flavone hybrid compounds and evaluation of their antimicrobial and cytotoxic activities” (Eur J Med Chem, 2016).
≈ marks a conversion by molar mass, not a printed value.

Legend:
Candida parapsilosis = assay: Antifungal activity against Candida parapsilosis ATCC 22019 after 18 to 24 hrs by micro-dilution method; type: functional; details: Lodderomyces parapsilosis
In short: (§1)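 Microdilution MIC run as the antibacterial protocol but on Sabouraud dextrose […] pH 7.3±0.2; compounds 100 to 0.78 μg/mL in twofold steps; saline-prepared inocula 1-2 × 10⁷ cfu/mL, 0.01 mL added; 37 °C aerobic, 18-24 h; MIC read as lowest concentration without visible growth or turbidity; fluconazole reference.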

Staphylococcus aureus = assay: Antibacterial activity against Staphylococcus aureus […] after 18 to 24 hrs by micro-dilution method; type: functional
Enterococcus faecalis = assay: Antibacterial activity against Enterococcus faecalis ATCC 29212 after 18 to 24 hrs by micro-dilution assay; type: functional
Plasmodium falciparum = assay: Antimalarial activity against erythrocytic stage of chloroquine sensitive Plasmodium falciparum 3D7 assessed as inhibition of parasitemia after 48 hrs by Giemsa staining based microscopic analysis; type: functional, organism-based; details: 3D7, 48 h
In short: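 Asynchronous culture on human O⁺ erythrocytes, 1-1.5% parasitemia, 4% hematocrit, RPMI-1640 with HEPES, NaHCO₃, glutamine, gentamycin, Albumax II; drug 0.10-100 μg/mL, 48 h, 37 °C, medium changed at 24 h; triplicate wells; Giemsa thin smears, about 4,000 erythrocytes counted at 1,000X; % parasitemia inhibition versus control gives IC50.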

Pseudomonas aeruginosa = assay: Antibacterial activity against Pseudomonas aeruginosa […] after 18 to 24 hrs by micro-dilution method; type: functional
Candida tropicalis = assay: Antifungal activity against Candida tropicalis ATCC 750 after 18 to 24 hrs by micro-dilution method; type: functional; in short: as §1
Shigella boydii = assay: Antibacterial activity against Shigella boydii clinical isolate after 18 to 24 hrs by micro-dilution method; type: functional
Escherichia coli = assay: Antibacterial activity against Escherichia coli ATCC 35218 after 18 to 24 hrs by micro-dilution method; type: functional
Klebsiella pneumoniae = assay: Antibacterial activity against Klebsiella pneumoniae ATCC 27736 after 18 to 24 hrs by micro-dilution method; type: functional
Aspergillus niger = assay: Antifungal activity against Aspergillus niger clinical isolate after 18 to 24 hrs by micro-dilution method; type: functional; in short: as §1
Aspergillus fumigatus = assay: Antifungal activity against Aspergillus fumigatus clinical isolate after 18 to 24 hrs by micro-dilution method; type: functional; in short: as §1
Arthrodermataceae = assay: Antifungal activity against Dermatophyte clinical isolate after 18 to 24 hrs by micro-dilution method; type: functional; in short: as §1
Candida albicans [1] = assay: Antifungal activity against Candida albicans clinical isolate after 18 to 24 hrs by micro-dilution method; type: functional; in short: as §1
[2] = Cytotoxicity against human HuH7 cells after 72 hrs by MTT assay; type: cell-based, Huh-7
In short: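 Huh-7 cells, 4 × 10³/well in DMEM with 10% FBS and penicillin-streptomycin-glutamine; eight 2-fold dilutions 100-0.78 μg/mL, 72 h; MTT added 2-4 h, then isopropanol/Triton X-100/HCl solubilization 2 h dark, RT; absorbance 570 nm; CC50 as mean of at least two experiments in duplicate.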

Candida albicans [3] = assay: Antifungal activity against Candida albicans ATCC 90028 after 18 to 24 hrs by micro-dilution method; type: functional; in short: as §1
Cryptococcus neoformans = assay: Antifungal activity against Cryptococcus neoformans clinical isolate after 18 to 24 hrs by micro-dilution method; type: functional; in short: as §1

Work on `COc1cc(O)c(C(=O)/C=C/c2ccc(OC)c(OCc3cn(-c4ccc(F)c(Cl)c4)nn3)c2)c(OC)c1` yielded an MIC (Candida parapsilosis) of over 100 µg/mL, an MIC (Staphylococcus aureus) of over 100 µg/mL and an MIC (Enterococcus faecalis) of 100 µg/mL (≈ 185 µM). The IC50 (Plasmodium falciparum) was 7.52 µg/mL (≈ 13.9 µM), the MIC (Pseudomonas aeruginosa) was over 100 µg/mL and the MIC (Candida tropicalis) was 100 µg/mL (≈ 185 µM). The MIC (Shigella boydii) was over 100 µg/mL, the MIC (Escherichia coli) was 100 µg/mL (≈ 185 µM) and the MIC (Klebsiella pneumoniae) was over 100 µg/mL. The MIC (Aspergillus niger) was over 100 µg/mL, the MIC (Aspergillus fumigatus) was over 100 µg/mL and the MIC (Arthrodermataceae) was over 100 µg/mL. For the same compound, the MIC (Candida albicans [1]) was over 100 µg/mL, the CC50 at 72 h [2] was over 100 µg/mL and the MIC (Candida albicans [3]) was over 100 µg/mL. The MIC (Cryptococcus neoformans) was 100 µg/mL (≈ 185 µM).
With `COc1cc(O)c(C(=O)/C=C/c2ccc(OCc3cn(-c4ccc(F)cc4Cl)nn3)c(OCc3cn(-c4ccc(F)cc4Cl)nn3)c2)c(OC)c1` the MIC (Candida parapsilosis) was over 100 µg/mL, the MIC (Staphylococcus aureus) was over 100 µg/mL and the MIC (Enterococcus faecalis) was over 100 µg/mL. The IC50 (Plasmodium falciparum) was 8.55 µg/mL (≈ 11.6 µM), the MIC (Pseudomonas aeruginosa) was 100 µg/mL (≈ 136 µM) and the MIC (Candida tropicalis) was over 100 µg/mL. For the same compound, the MIC (Shigella boydii) was over 100 µg/mL, the MIC (Escherichia coli) was over 100 µg/mL and the MIC (Klebsiella pneumoniae) was over 100 µg/mL. For the same compound, the MIC (Aspergillus niger) was over 100 µg/mL, the MIC (Aspergillus fumigatus) was over 100 µg/mL and the MIC (Arthrodermataceae) was over 100 µg/mL. For the same compound, the MIC (Candida albicans [1]) was over 100 µg/mL, the CC50 at 72 h [2] was over 100 µg/mL and the MIC (Candida albicans [3]) was over 100 µg/mL. For the same compound, the MIC (Cryptococcus neoformans) was over 100 µg/mL.
Work on `COc1cc(O)c(C(=O)/C=C/c2ccc(OCc3cn(-c4ccc(F)cc4F)nn3)c(OC)c2)c(OC)c1` yielded an MIC (Candida parapsilosis) of 25 µg/mL (≈ 47.8 µM), an MIC (Staphylococcus aureus) of 12.5 µg/mL (≈ 23.9 µM) and an MIC (Enterococcus faecalis) of 12.5 µg/mL (≈ 23.9 µM). The IC50 (Plasmodium falciparum) was 3.58 µg/mL (≈ 6.84 µM), the MIC (Pseudomonas aeruginosa) was 12.5 µg/mL (≈ 23.9 µM) and the MIC (Candida tropicalis) was over 100 µg/mL. The MIC (Shigella boydii) was 6.25 µg/mL (≈ 11.9 µM), the MIC (Escherichia coli) was 6.25 µg/mL (≈ 11.9 µM) and the MIC (Klebsiella pneumoniae) was 12.5 µg/mL (≈ 23.9 µM). For the same compound, the MIC (Aspergillus niger) was over 100 µg/mL, the MIC (Aspergillus fumigatus) was over 100 µg/mL and the MIC (Arthrodermataceae) was over 100 µg/mL. It also gave an MIC (Candida albicans [1]) of 50 µg/mL (≈ 95.5 µM), a CC50 at 72 h [2] of over 100 µg/mL and an MIC (Candida albicans [3]) of over 100 µg/mL. It also gave an MIC (Cryptococcus neoformans) of 50 µg/mL (≈ 95.5 µM).
`COc1cc(O)c(C(=O)/C=C/c2ccc(OCc3cn(-c4ccc(F)cc4Cl)nn3)c(OC)c2)c(OC)c1` gave an MIC (Candida parapsilosis) of over 100 µg/mL, an MIC (Staphylococcus aureus) of 6.25 µg/mL (≈ 11.6 µM) and an MIC (Enterococcus faecalis) of 6.25 µg/mL (≈ 11.6 µM). It also gave an IC50 (Plasmodium falciparum) of 6.27 µg/mL (≈ 11.6 µM), an MIC (Pseudomonas aeruginosa) of 12.5 µg/mL (≈ 23.2 µM) and an MIC (Candida tropicalis) of 100 µg/mL (≈ 185 µM). For the same compound, the MIC (Shigella boydii) was 12.5 µg/mL (≈ 23.2 µM), the MIC (Escherichia coli) was 12.5 µg/mL (≈ 23.2 µM) and the MIC (Klebsiella pneumoniae) was 25 µg/mL (≈ 46.3 µM). It also gave an MIC (Aspergillus niger) of 100 µg/mL (≈ 185 µM), an MIC (Aspergillus fumigatus) of over 100 µg/mL and an MIC (Arthrodermataceae) of 25 µg/mL (≈ 46.3 µM). The MIC (Candida albicans [1]) was over 100 µg/mL, the CC50 at 72 h [2] was over 100 µg/mL and the MIC (Candida albicans [3]) was 50 µg/mL (≈ 92.6 µM). For the same compound, the MIC (Cryptococcus neoformans) was over 100 µg/mL.
`COc1cc(OC)c2c(=O)cc(-c3ccc(OCc4cn(-c5ccc(F)cc5Cl)nn4)c(OC)c3)oc2c1` gave an MIC (Candida parapsilosis) of 12.5 µg/mL (≈ 23.2 µM), an MIC (Staphylococcus aureus) of 50 µg/mL (≈ 92.9 µM) and an MIC (Enterococcus faecalis) of over 100 µg/mL. It also gave an IC50 (Plasmodium falciparum) of 3.85 µg/mL (≈ 7.16 µM), an MIC (Pseudomonas aeruginosa) of over 100 µg/mL and an MIC (Candida tropicalis) of 12.5 µg/mL (≈ 23.2 µM). For the same compound, the MIC (Shigella boydii) was 50 µg/mL (≈ 92.9 µM), the MIC (Escherichia coli) was 50 µg/mL (≈ 92.9 µM) and the MIC (Klebsiella pneumoniae) was over 100 µg/mL. For the same compound, the MIC (Aspergillus niger) was 12.5 µg/mL (≈ 23.2 µM), the MIC (Aspergillus fumigatus) was 12.5 µg/mL (≈ 23.2 µM) and the MIC (Arthrodermataceae) was 25 µg/mL (≈ 46.5 µM). The MIC (Candida albicans [1]) was 12.5 µg/mL (≈ 23.2 µM), the CC50 at 72 h [2] was over 100 µg/mL and the MIC (Candida albicans [3]) was 12.5 µg/mL (≈ 23.2 µM). For the same compound, the MIC (Cryptococcus neoformans) was 12.5 µg/mL (≈ 23.2 µM).
`COc1cc(O)c(C(=O)/C=C/c2ccc(OCc3cn(-c4ccccc4Cl)nn3)c(OCc3cn(-c4ccccc4Cl)nn3)c2)c(OC)c1` showed an MIC (Candida parapsilosis) of over 100 µg/mL, an MIC (Staphylococcus aureus) of over 100 µg/mL and an MIC (Enterococcus faecalis) of over 100 µg/mL. The IC50 (Plasmodium falciparum) was 8.38 µg/mL (≈ 12 µM), the MIC (Pseudomonas aeruginosa) was over 100 µg/mL and the MIC (Candida tropicalis) was over 100 µg/mL. The MIC (Shigella boydii) was over 100 µg/mL, the MIC (Escherichia coli) was over 100 µg/mL and the MIC (Klebsiella pneumoniae) was over 100 µg/mL. For the same compound, the MIC (Aspergillus niger) was over 100 µg/mL, the MIC (Aspergillus fumigatus) was over 100 µg/mL and the MIC (Arthrodermataceae) was over 100 µg/mL. It also gave an MIC (Candida albicans [1]) of over 100 µg/mL, a CC50 at 72 h [2] of over 100 µg/mL and an MIC (Candida albicans [3]) of over 100 µg/mL. For the same compound, the MIC (Cryptococcus neoformans) was over 100 µg/mL.
With `COc1cc(O)c(C(=O)/C=C/c2ccc(OC)c(OCc3cn(-c4ccccc4Cl)nn3)c2)c(OC)c1` the MIC (Candida parapsilosis) was 12.5 µg/mL (≈ 23.9 µM), the MIC (Staphylococcus aureus) was 25 µg/mL (≈ 47.9 µM) and the MIC (Enterococcus faecalis) was 25 µg/mL (≈ 47.9 µM). The IC50 (Plasmodium falciparum) was 8.03 µg/mL (≈ 15.4 µM), the MIC (Pseudomonas aeruginosa) was 100 µg/mL (≈ 192 µM) and the MIC (Candida tropicalis) was 6.25 µg/mL (≈ 12 µM). The MIC (Shigella boydii) was 12.5 µg/mL (≈ 23.9 µM), the MIC (Escherichia coli) was 50 µg/mL (≈ 95.8 µM) and the MIC (Klebsiella pneumoniae) was over 100 µg/mL. For the same compound, the MIC (Aspergillus niger) was 12.5 µg/mL (≈ 23.9 µM), the MIC (Aspergillus fumigatus) was 12.5 µg/mL (≈ 23.9 µM) and the MIC (Arthrodermataceae) was 12.5 µg/mL (≈ 23.9 µM). For the same compound, the MIC (Candida albicans [1]) was 12.5 µg/mL (≈ 23.9 µM), the CC50 at 72 h [2] was over 100 µg/mL and the MIC (Candida albicans [3]) was 6.25 µg/mL (≈ 12 µM). For the same compound, the MIC (Cryptococcus neoformans) was 12.5 µg/mL (≈ 23.9 µM).
Work on `OC(Cn1cncn1)(Cn1cncn1)c1ccc(F)cc1F` [FLUCONAZOLE] yielded an MIC (Candida parapsilosis) of 0.5 µg/mL (≈ 1.63 µM), an MIC (Candida tropicalis) of 0.5 µg/mL (≈ 1.63 µM) and an MIC (Aspergillus niger) of 2 µg/mL (≈ 6.53 µM). It also gave an MIC (Aspergillus fumigatus) of 2 µg/mL (≈ 6.53 µM), an MIC (Arthrodermataceae) of 4 µg/mL (≈ 13.1 µM) and an MIC (Candida albicans [1]) of 0.5 µg/mL (≈ 1.63 µM). It also gave an MIC (Candida albicans [3]) of 0.5 µg/mL (≈ 1.63 µM) and an MIC (Cryptococcus neoformans) of 2 µg/mL (≈ 6.53 µM).
